# From ChEMBL document CHEMBL3588833 (ACS Med Chem Lett, 2015)
# Experiments:
# [1] = target: T1, Sodium channel protein type 10 subunit alpha (Homo sapiens, UniProt Q9Y5Y9); experiment: Inhibition of human Nav1.8 expressed in HEK293 cells assessed as reduction in blue fluorescent signal by VSP-FRET assay; format: cell-based
# Outline: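 hNav1.8 stably expressed in an in-house HEK293 line; membrane-potential VSP-FRET read-out; IC50 from at least three tests on three separate assay runs.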
# [2] = Solubility of the compound at pH 7.2; format: physicochemical; details: buffer
# [3] = target: T1, Sodium channel protein type 10 subunit alpha; experiment: Inhibition of human Nav1.8/beta1 expressed in HEK293 cells by manual patch clamp electrophysiology; format: cell-based
# Outline: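 Recombinantly expressed human Nav1.8 with β1 subunit, recorded by manual whole-cell patch clamp electrophysiology. Inhibition was measured at the channel's V0.5 of inactivation, and IC50 values were derived from these recordings, with the number of determinations (n) reported per compound.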
# [4] = target: Sodium channel protein type 9 subunit alpha (Homo sapiens, UniProt Q15858); experiment: Inhibition of human Nav1.7 expressed in HEK293 cells by IonWorks Quattro assay
# [5] = Oral bioavailability in rat at 2 mg/kg; format: ADME, organism-based; details: in vivo
# [6] = Inhibition of Voltage gated sodium channel-mediated TTX-R current in human DRG neurons by manual patch clamp electrophysiology; details: DRG neuron
# [7] = Unbound plasma concentration in Sprague-Dawley rat at 40 mg/kg single dose; format: ADME, organism-based
# [8] = target: Sodium channel protein type 1 subunit alpha (Homo sapiens, UniProt P35498); experiment: Inhibition of human Nav1.1 expressed in HEK293 cells by IonWorks Quattro selectivity assay; format: cell-based
# [9] = Plasma clearance in rat at 1 mg/kg, iv; format: ADME, organism-based
# [10] = Volume of distribution in rat at 1 mg/kg, iv; format: ADME, organism-based; details: in vivo
# [11] = tested on: Rattus norvegicus; experiment: Toxicity in Sprague-Dawley rat assessed as effect on vertical or horizontal movement at 250 mg/kg, po single dose; format: organism-based; details: in vivo
# Outline: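 Rats given a single oral dose of 250 mg/kg; horizontal and vertical locomotor movements compared with vehicle-treated controls.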
# [12] = Tmax in rat at 2 mg/kg, po; format: ADME, organism-based; details: in vivo
# [13] = target: Sodium channel protein type 5 subunit alpha (Homo sapiens, UniProt Q14524); experiment: Inhibition of human Nav1.5 expressed in HEK293 cells by IonWorks Quattro selectivity assay; format: cell-based
# [14] = Inhibition of Voltage gated sodium channel-mediated TTX-r current in rat DRG neurons by manual patch clamp electrophysiology; details: DRG neuron
# [15] = Plasma clearance in rat at 2 mg/kg, po; format: ADME, organism-based
# [16] = Half life in rat at 1 mg/kg, iv; format: ADME, organism-based; details: in vivo
# [17] = tested on: Rattus norvegicus; experiment: Antallodynic effect in Sprague-Dawley rat tibial nerve transection-induced mechanical allodynia model assessed as 50% shift in paw withdrawal threshold in ipsilateral paw at 40 mg/kg, single dose after 1.5 hrs (reference value: 1.7 +/- 0.3 g); format: functional
# Outline: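 Tibial nerve transection neuropathic pain model in rat; single dose of 40 mg/kg; 50% paw withdrawal threshold of ipsilateral hindpaw measured 1.5 h post-dose against pre-dose baseline; pregabalin 10 mg/kg as comparator; mean ± SEM, P < 0.05 significance.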
# [18] = target: Sodium channel protein type 2 subunit alpha (Homo sapiens, UniProt Q99250); experiment: Inhibition of human Nav1.2 expressed in SHSY5Y cells assessed as reduction in blue fluorescent signal by VSP-FRET assay; format: cell-based, SH-SY5Y
# Sequence of Sodium channel protein type 2 subunit alpha (Q99250 whole entry): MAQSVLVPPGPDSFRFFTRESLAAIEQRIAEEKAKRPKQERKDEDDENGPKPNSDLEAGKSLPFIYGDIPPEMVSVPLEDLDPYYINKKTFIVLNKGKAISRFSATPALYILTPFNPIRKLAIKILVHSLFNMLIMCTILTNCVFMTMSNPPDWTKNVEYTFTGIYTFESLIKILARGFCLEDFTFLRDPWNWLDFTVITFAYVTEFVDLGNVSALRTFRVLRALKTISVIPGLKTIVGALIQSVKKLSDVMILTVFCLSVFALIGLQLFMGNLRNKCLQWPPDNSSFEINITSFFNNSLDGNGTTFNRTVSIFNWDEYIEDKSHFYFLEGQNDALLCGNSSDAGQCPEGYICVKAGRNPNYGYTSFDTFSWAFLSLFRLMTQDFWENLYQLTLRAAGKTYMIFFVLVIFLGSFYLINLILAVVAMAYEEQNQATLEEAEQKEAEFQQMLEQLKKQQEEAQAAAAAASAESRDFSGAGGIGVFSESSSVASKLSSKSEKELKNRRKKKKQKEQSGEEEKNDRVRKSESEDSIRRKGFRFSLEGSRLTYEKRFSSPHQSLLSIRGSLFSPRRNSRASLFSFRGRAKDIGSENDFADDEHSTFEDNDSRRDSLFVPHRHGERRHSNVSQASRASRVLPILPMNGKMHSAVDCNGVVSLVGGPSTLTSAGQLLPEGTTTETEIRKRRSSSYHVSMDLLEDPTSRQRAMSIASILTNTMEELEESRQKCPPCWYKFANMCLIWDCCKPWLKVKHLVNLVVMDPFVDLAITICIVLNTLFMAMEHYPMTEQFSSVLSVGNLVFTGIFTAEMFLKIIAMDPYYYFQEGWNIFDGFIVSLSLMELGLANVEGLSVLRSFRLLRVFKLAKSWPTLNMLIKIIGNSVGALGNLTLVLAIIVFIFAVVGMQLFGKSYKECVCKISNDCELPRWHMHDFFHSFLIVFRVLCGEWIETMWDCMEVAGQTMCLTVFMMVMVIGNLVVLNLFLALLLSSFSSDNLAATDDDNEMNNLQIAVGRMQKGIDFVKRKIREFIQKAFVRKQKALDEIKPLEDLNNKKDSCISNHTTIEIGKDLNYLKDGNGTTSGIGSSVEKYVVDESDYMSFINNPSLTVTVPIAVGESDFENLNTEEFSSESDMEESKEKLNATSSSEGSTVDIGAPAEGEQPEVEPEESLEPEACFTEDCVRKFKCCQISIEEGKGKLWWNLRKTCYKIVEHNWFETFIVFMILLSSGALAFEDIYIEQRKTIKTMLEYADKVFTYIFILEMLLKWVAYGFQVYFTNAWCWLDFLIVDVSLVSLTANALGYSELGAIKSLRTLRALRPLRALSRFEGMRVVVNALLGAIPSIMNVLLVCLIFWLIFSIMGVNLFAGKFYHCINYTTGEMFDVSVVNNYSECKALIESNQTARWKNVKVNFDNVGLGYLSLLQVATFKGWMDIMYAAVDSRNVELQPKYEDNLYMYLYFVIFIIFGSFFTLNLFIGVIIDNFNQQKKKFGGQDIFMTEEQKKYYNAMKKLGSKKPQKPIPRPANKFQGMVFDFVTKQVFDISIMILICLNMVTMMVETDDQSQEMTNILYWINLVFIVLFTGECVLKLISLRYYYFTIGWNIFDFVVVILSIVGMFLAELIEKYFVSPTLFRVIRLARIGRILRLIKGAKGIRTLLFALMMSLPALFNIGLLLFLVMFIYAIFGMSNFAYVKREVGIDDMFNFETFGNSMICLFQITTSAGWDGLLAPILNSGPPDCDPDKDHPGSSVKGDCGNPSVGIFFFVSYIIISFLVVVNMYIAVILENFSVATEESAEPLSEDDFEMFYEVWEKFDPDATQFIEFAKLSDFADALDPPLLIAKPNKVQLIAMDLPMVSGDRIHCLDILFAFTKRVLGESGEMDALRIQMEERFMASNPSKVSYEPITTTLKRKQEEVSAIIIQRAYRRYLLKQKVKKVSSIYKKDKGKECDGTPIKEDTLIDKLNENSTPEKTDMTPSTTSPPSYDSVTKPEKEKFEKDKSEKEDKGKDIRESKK
# [19] = Half life in rat at 3 mg/kg, po; format: ADME, organism-based; details: in vivo
# [20] = Plasma clearance in rat at 3 mg/kg, po; format: ADME, organism-based
# [21] = Intrinsic clearance in human liver microsomes; format: ADME; details: read-out: CLH
# [22] = Intrinsic clearance in rat liver microsomes; format: ADME; details: read-out: CLH
# [23] = Tmax in rat at 3 mg/kg, po; format: ADME, organism-based; details: in vivo
# T1 sequence (Q9Y5Y9 whole entry): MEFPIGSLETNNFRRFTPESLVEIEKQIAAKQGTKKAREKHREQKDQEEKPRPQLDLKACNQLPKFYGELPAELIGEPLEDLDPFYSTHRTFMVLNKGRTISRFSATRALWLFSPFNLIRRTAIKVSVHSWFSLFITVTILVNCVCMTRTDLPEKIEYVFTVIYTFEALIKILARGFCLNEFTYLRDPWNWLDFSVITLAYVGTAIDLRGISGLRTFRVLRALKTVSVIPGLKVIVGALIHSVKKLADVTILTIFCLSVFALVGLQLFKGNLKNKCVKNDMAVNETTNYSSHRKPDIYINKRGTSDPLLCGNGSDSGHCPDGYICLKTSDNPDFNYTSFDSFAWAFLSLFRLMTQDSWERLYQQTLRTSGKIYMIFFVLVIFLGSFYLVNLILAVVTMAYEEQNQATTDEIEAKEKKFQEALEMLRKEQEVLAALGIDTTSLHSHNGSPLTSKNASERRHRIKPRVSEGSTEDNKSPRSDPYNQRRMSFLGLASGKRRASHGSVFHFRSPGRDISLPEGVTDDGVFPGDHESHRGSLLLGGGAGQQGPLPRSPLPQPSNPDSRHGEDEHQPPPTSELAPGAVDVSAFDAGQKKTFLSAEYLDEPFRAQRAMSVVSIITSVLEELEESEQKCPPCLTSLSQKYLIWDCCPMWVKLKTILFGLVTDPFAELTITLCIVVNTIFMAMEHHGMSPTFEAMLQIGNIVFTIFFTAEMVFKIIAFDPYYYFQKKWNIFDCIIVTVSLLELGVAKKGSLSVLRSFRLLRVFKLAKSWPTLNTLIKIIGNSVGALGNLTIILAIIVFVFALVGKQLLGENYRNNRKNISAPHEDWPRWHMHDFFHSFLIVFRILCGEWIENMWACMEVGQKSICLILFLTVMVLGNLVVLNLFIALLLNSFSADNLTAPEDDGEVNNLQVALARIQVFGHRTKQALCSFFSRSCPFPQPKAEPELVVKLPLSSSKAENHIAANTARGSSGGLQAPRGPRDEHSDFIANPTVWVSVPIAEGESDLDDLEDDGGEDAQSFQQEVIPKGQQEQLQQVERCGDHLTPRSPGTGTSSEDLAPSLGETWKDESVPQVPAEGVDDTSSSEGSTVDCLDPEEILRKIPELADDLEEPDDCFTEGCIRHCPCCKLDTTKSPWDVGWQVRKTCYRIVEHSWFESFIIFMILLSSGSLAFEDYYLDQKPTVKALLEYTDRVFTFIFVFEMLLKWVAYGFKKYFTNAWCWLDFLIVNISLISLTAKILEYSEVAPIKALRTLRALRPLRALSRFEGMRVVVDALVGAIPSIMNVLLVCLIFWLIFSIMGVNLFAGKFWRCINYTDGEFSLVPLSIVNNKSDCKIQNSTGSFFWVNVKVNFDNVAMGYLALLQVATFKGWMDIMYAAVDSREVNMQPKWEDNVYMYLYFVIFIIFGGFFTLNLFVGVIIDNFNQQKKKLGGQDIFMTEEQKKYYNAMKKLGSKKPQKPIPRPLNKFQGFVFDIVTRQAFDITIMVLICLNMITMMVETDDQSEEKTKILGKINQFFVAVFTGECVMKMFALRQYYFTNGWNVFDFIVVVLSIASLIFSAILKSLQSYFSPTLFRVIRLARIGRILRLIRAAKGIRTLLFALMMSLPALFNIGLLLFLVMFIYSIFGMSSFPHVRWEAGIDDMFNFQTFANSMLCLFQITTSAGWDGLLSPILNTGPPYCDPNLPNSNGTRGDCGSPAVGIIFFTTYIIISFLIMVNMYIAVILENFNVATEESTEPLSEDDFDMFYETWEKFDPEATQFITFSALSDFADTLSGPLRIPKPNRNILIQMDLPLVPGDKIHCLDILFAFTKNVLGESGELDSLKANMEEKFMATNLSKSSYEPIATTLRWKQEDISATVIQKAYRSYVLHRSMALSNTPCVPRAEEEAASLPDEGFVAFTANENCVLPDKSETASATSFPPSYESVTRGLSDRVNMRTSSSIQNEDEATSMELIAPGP
compound,measurement,setting,value
CNC(=O)c1ccc(-c2ccccc2Cl)c(N)n1,IC50,[1],> 32 µM
Cn1nccc1C(=O)Nc1ccc(-c2ccccc2Cl)c(N)n1,IC50,[1],4.9 µM
Cn1nccc1C(=O)Nc1ccc(-c2cc(Cl)cc(Cl)c2Cl)c(N)n1,IC50,[1],0.75 µM
same,solubility,[2],< 0.1 µg/mL
COc1ccc(Cl)c(-c2ccc(NC(=O)c3ccnn3C)nc2N)c1 [PF-04531083],IC50,[1],0.7 µM
same,IC50,[3],0.19 µM
same,IC50,[4],36 µM
same,bioavailability,[5],59%
same,IC50,[6],0.2 µM
same,fraction unbound,[7],0.2
same,IC50,[8],37 µM
same,clearance,[9],0.402 L/h/kg
same,Vd,[10],2.25 L/kg
same,Activity,[11],Non-toxic
same,Tmax,[12],1.3 h
same,IC50,[13],37 µM
same,IC50,[14],0.54 µM
same,CL/F,[15],0.684 L/h/kg
same,half-life,[16],3.9 h
same,Activity,[17],7.3 g
COc1ccc(Cl)c(-c2ccc(NC(=O)C(C)C)nc2N)c1,IC50,[1],4 µM
CC(=O)Nc1ccc(-c2cc(Cl)cc(Cl)c2Cl)c(N)n1,IC50,[1],0.16 µM
same,IC50,[18],3.5 µM
same,half-life,[19],4.1 h
same,CL/F,[20],12.2 L/h/kg
same,microsomal CLint,[21],41 µL/min/mg
same,microsomal CLint,[22],29 µL/min/mg
same,Tmax,[23],0.75 h
CNC(=O)c1ccc(-c2cccc(Cl)c2)c(N)n1,IC50,[1],> 32 µM
CNC(=O)c1cnc(N)c(-c2cc(Cl)cc(Cl)c2Cl)c1,IC50,[1],24 µM
same,IC50,[18],6.9 µM
Cc1nocc1C(=O)Nc1ccc(-c2cc(Cl)cc(Cl)c2Cl)c(N)n1,solubility,[2],< 0.1 µg/mL
COc1ccc(Cl)c(-c2ccc(NC(=O)c3conc3C)nc2N)c1,IC50,[1],0.5 µM
